Measurements: ChEMBL document CHEMBL1811873, “Peroxisome proliferator-activated receptor agonists with phenethylphenylphthalimide skeleton derived from thalidomide-related liver X receptor antagonists: relationship between absolute configuration and subtype selectivity” (Bioorg Med Chem, 2011)
Active and inactive are the calls of the source. The calls are words filed in the database; no cut-off is given here.

Columns and labels:
[1] = target: T1, Peroxisome proliferator-activated receptor alpha (Homo sapiens) (UniProt Q07869); assay: Agonist activity at human PPARalpha expressed in HEK293 after 8 hrs by luciferase reporter gene assay relative to fenofibric acid; assay type: functional, cell-based
T1 sequence (whole entry): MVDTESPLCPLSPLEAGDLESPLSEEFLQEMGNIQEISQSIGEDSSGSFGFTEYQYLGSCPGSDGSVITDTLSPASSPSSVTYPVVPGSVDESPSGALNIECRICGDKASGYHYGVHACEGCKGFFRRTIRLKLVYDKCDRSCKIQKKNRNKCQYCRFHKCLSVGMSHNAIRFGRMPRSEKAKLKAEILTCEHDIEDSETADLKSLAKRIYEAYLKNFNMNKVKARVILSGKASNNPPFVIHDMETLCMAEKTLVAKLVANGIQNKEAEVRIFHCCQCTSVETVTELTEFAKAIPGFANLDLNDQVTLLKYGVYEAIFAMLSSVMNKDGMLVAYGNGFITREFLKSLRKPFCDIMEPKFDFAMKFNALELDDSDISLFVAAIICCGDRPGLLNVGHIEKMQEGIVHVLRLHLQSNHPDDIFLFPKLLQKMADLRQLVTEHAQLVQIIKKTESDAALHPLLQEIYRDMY
In short: (§1)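 GAL4N-hPPAR LBD chimera with TK-MH100x4-LUC reporter in calcium-phosphate-transfected HEK293 (DMEM, 5% FBS), compounds added 8 h post-transfection. Luciferase was normalized to β-galactosidase. Percent efficacy (Emax) was taken at the maximal stimulatory response relative to 10 µM fenofibric acid (PPARα), 100 nM GW501516 (PPARδ) or 10 µM ciglitazone (PPARγ). Triplicate, at least twice.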

[2] = target: T2, Peroxisome proliferator-activated receptor delta (Homo sapiens) (UniProt Q03181); assay: Agonist activity at human PPARdelta expressed in HEK293 after 8 hrs by luciferase reporter gene assay relative to GW501516; assay type: functional, cell-based; in short: as §1
T2 sequence (whole entry): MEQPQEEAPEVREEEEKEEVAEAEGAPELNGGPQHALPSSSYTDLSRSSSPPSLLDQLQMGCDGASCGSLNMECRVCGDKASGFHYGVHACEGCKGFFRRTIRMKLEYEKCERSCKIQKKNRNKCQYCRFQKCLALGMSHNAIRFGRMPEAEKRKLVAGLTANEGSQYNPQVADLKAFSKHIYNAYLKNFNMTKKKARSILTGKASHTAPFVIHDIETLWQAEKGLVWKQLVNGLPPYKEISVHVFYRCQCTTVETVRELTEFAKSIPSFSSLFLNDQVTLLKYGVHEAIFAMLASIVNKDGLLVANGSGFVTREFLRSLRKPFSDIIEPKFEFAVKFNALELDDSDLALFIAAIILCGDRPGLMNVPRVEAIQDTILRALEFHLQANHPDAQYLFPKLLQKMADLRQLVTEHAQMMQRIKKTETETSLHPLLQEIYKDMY

[3] = target: T3, Peroxisome proliferator-activated receptor gamma (Homo sapiens) (UniProt P37231); assay: Agonist activity at PPARgamma expressed in HEK293 after 8 hrs by luciferase reporter gene assay relative to ciglitazone; assay type: functional, cell-based; in short: as §1
T3 sequence (whole entry): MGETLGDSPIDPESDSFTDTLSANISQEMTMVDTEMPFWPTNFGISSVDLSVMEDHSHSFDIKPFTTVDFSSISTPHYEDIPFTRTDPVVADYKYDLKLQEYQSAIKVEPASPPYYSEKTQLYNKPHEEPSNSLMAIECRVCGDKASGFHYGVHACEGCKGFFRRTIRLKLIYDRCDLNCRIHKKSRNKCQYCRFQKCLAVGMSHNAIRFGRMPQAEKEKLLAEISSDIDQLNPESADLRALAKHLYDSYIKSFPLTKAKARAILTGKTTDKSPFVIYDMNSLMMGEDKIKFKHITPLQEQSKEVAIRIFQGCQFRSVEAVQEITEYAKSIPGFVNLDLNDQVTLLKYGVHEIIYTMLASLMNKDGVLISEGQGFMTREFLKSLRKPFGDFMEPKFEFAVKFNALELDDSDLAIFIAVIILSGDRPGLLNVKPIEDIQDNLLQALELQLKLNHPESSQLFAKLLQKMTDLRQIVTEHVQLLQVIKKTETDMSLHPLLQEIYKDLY

[4] = target: T4, Peroxisome proliferator-activated receptor gamma (Homo sapiens, UniProt P37231); assay: Agonist activity at PPARgamma expressed in HEK293 after 8 hrs by luciferase reporter gene assay; assay type: functional, cell-based
T4 sequence (P37231 whole entry): T3 sequence (whole entry)
In short: (§2)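 HEK293 cells grown in DMEM with 5% FBS at 37 °C in 5% CO2 were calcium-phosphate co-transfected with CMX-GAL4N-hPPAR LBD (subtype-specific), TK-MH100x4-LUC reporter and CMX β-galactosidase for normalization. Compounds were added 8 h post-transfection. Luciferase was read by luminometer and β-galactosidase by plate reader. Values are normalized averages; triplicate, repeated at least twice.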

[5] = target: T5, Bile acid receptor (Homo sapiens) (UniProt Q96RI1); assay: Agonist activity at FXR transfected in HEK293 cells by luciferase reporter gene assay; assay type: functional, cell-based
T5 sequence (whole entry): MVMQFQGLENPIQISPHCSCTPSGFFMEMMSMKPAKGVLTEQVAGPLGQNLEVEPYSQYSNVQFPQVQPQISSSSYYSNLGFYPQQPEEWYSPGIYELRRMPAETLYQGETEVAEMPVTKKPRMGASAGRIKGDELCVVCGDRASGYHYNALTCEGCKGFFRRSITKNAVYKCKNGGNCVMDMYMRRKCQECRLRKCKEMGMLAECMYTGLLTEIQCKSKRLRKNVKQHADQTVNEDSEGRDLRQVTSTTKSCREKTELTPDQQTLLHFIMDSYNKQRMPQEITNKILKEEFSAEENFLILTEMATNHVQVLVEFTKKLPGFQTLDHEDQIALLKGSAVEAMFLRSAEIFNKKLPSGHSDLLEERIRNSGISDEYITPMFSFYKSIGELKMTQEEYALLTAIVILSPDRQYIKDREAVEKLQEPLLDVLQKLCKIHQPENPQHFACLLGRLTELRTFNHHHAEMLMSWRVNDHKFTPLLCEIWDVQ

[6] = target: T5, Bile acid receptor (Homo sapiens); assay: Antagonist activity at FXR transfected in HEK293 cells by luciferase reporter gene assay; assay type: functional, cell-based
[7] = target: T6, Oxysterols receptor LXR-alpha (Homo sapiens) (UniProt Q13133); assay: Agonist activity at LXR; assay type: functional
T6 sequence (whole entry): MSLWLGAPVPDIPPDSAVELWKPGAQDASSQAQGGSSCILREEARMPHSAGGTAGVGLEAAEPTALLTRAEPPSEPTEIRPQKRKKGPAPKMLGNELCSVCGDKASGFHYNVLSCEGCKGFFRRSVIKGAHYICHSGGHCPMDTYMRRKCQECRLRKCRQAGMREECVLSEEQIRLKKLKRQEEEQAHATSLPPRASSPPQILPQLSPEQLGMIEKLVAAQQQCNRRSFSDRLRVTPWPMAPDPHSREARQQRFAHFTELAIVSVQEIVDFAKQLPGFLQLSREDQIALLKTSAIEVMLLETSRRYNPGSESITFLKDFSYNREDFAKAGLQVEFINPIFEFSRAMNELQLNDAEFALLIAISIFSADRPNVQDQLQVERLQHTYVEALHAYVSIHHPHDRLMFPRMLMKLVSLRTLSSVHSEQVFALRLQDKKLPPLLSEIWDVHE

[8] = target: T6, Oxysterols receptor LXR-alpha (Homo sapiens); assay: Antagonist activity at LXR; assay type: functional
[9] = target: T7, Peroxisome proliferator-activated receptor alpha (Homo sapiens, UniProt Q07869); assay: Agonist activity at human PPARalpha expressed in HEK293 after 8 hrs by luciferase reporter gene assay; assay type: functional, cell-based; in short: as §2
T7 sequence (Q07869 whole entry): T1 sequence (whole entry)

[10] = target: T8, Peroxisome proliferator-activated receptor delta (Homo sapiens, UniProt Q03181); assay: Agonist activity at PPARdelta expressed in HEK293 after 8 hrs by luciferase reporter gene assay; assay type: functional, cell-based; in short: as §2
T8 sequence (Q03181 whole entry): T2 sequence (whole entry)

| Emax [1] [%] | Emax [2] [%] | Emax [3] [%] | EC50 [4] [µM] | Activity [5] | Activity [6] | Activity [7] | Activity [8] | EC50 [9] [µM] | EC50 [10] [µM] | Compound |
| --- | --- | --- | --- | --- | --- | --- | --- | --- | --- | --- |
| 0 | 1 | 31 | 12 | inactive | inactive | inactive | inactive | – | – | O=C(O)CCCOc1ccc(CCc2ccc(N3C(=O)c4ccccc4C3=O)cc2)cc1 |
| 8 | 4 | 5 | – | – | – | – | – | – | – | O=C(O)CCCCCCc1ccc(CCc2ccc(N3C(=O)c4ccccc4C3=O)cc2)cc1 |
| 4 | 4 | 7 | – | – | – | – | – | – | – | O=C(O)CCCCc1ccc(CCc2ccc(N3C(=O)c4ccccc4C3=O)cc2)cc1 |
| 14 | 0 | 2 | – | – | – | – | – | 33 | – | O=C(O)c1ccc(CCc2ccc(N3C(=O)c4ccccc4C3=O)cc2)cc1 |
| 20 | 7 | 21 | 17 | – | – | – | – | 14 | 25 | CCC(Cc1ccc(CCc2ccc(N3C(=O)c4ccccc4C3=O)cc2O)cc1)C(=O)O (stereo not given) |
| 103 | 8 | 40 | 12 | – | – | – | – | 4.5 | – | CC[C@H](Cc1ccc(CCc2ccc(N3C(=O)c4ccccc4C3=O)cc2OC)cc1)C(=O)O |
| 102 | 33 | 49 | 9.3 | inactive | inactive | – | – | 1.4 | 4.8 | CCOc1cc(N2C(=O)c3ccccc3C2=O)ccc1CCc1ccc(CC(CC)C(=O)O)cc1 (racemic) |
| 0 | 0 | 6 | – | inactive | inactive | – | – | – | – | O=C(O)CCCCCOc1ccc(CCc2ccc(N3C(=O)c4ccccc4C3=O)cc2)cc1 |
| 73 | 24 | 78 | 8.5 | inactive | inactive | – | – | 3.4 | 11 | CCC(Cc1ccc(CCc2ccc(N3C(=O)c4ccccc4C3=O)cc2OC)cc1)C(=O)O (racemic) |
| 72 | 22 | 42 | 11 | inactive | inactive | – | – | 6.6 | 14 | CCC(Cc1ccc(CCc2ccc(N3C(=O)c4ccccc4C3=O)cc2)cc1)C(=O)O (stereo not given) |
| 87 | 54 | 36 | 5.2 | – | – | – | – | 1.7 | 1.8 | CCCOc1cc(N2C(=O)c3ccccc3C2=O)ccc1CCc1ccc(C[C@H](CC)C(=O)O)cc1 |
| 70 | 8 | 7 | – | – | – | – | – | 2.5 | – | CCCOc1cc(N2C(=O)c3ccccc3C2=O)ccc1CCc1ccc(C[C@@H](CC)C(=O)O)cc1 |
| 126 | 12 | 23 | 6.9 | – | – | – | – | 1.1 | 9.7 | CCOc1cc(N2C(=O)c3ccccc3C2=O)ccc1CCc1ccc(C[C@@H](CC)C(=O)O)cc1 |
| 69 | 29 | 62 | 3.2 | – | – | – | – | 1.7 | 1.9 | CCOc1cc(N2C(=O)c3ccccc3C2=O)ccc1CCc1ccc(C[C@H](CC)C(=O)O)cc1 |
| 63 | 32 | 36 | 7.9 | inactive | inactive | – | – | 1.8 | 3.2 | CCCCOc1cc(N2C(=O)c3ccccc3C2=O)ccc1CCc1ccc(CC(CC)C(=O)O)cc1 (stereo not given) |
| 29 | 10 | 6 | – | inactive | inactive | inactive | inactive | 29 | 62 | O=C(O)COc1ccc(CCc2ccc(N3C(=O)c4ccccc4C3=O)cc2)cc1 |
| 53 | 27 | 7 | – | inactive | inactive | inactive | inactive | 11 | 13 | O=C(O)CCc1ccc(CCc2ccc(N3C(=O)c4ccccc4C3=O)cc2)cc1 |
| 70 | 40 | 26 | 6.9 | inactive | inactive | – | – | 1.7 | 2.9 | CCCOc1cc(N2C(=O)c3ccccc3C2=O)ccc1CCc1ccc(CC(CC)C(=O)O)cc1 (racemic) |
| 66 | 41 | 102 | 7.1 | – | – | – | – | 8.9 | 7.3 | CC[C@@H](Cc1ccc(CCc2ccc(N3C(=O)c4ccccc4C3=O)cc2OC)cc1)C(=O)O |
